The values that follow come from ChEMBL document CHEMBL1147781, “Design, synthesis and in vitro antimalarial activity of an acylhydrazone library” (Bioorg Med Chem Lett, 2006).

The term IC50 denotes the concentration that inhibits the measured activity by half. For orientation: CC50 means the concentration giving 50% cytotoxicity. A lower CC50 goes with greater toxicity to the cells. Usually inhibition stands for how much of the control response was suppressed.

Test [1] has as its system Plasmodium falciparum. As to the kind of experiment: Antimalarial activity against chloroquine-resistant Plasmodium falciparum FcB1. Format: functional, organism-based. The essentials:
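P. falciparum FcB1 (chloroquine-resistant) growth inhibition; IC50 reported as mean ± SD of two to three independent experiments.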

Test [2] concerns MRC5. The experiment in a line: Cytotoxicity against human diploid embryonic lung MRC5 cells by colorimetric MTT assay. Format: functional. The essentials:
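Human MRC5 cells were used, with the value reported as CC50 in µM. Results are given as the mean ± SD of two to three independent experiments.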

Test [3] deals with Plasmodium falciparum. As to the kind of experiment: Growth inhibition of chloroquine-resistant Plasmodium falciparum FcB1 at 1 uM. The test is classed as functional.
Test [4] deals with MRC5. As to the kind of experiment: Relative antimalarial activity to cytotoxicity as selectivity index (CC50/IC50). Format: functional.

Molecules are shown by their SMILES.

For `CCN(CC)c1ccc(/C=N/NC(=O)c2ccccc2)c(O)c1`, the IC50 in the test with Plasmodium falciparum [1] is 1100 nM. Also, it took 1100 nM to reach half-maximal cytotoxicity in the test on MRC5 [2] (CC50). This compound also displayed an inhibition at 1 µM with Plasmodium falciparum [3] of 60%. Further, the “Ratio CC50/IC50” value with MRC5 [4] was found to be 1. Take `Cc1ccc(O)c(/C=N/NC(=O)c2ccc(C(C)(C)C)cc2)c1`: the IC50 with Plasmodium falciparum [1] was 2200 nM. The compound also came in with a 50% cytotoxic concentration (CC50) with MRC5 [2] of 16300 nM. The compound also yielded an inhibition at 1 µM in the test on Plasmodium falciparum [3] of 65%. Moreover, the Ratio CC50/IC50 with MRC5 [4] came out at 7.4. On to `CC(C)(C)c1ccc(O)c(/C=N/NC(=O)c2ccccc2)c1`, for which, in the test with Plasmodium falciparum [1], the midpoint of inhibition, the IC50, lay at 1300 nM. Besides, in the test with MRC5 [2], the CC50 amounted to 2600 nM. In the test with Plasmodium falciparum [3], this compound had an inhibition at 1 µM of 59%. Moreover, the Ratio CC50/IC50 with MRC5 [4] came to 2. For `CCN(CC)c1ccc(/C=N/NC(=O)c2ccc(C(C)(C)C)cc2)c(O)c1`, in that order: 900 nM, 1100 nM, 73% and 1.

In turn, `CC(C)(C)c1ccc(O)c(/C=N/NC(=O)c2ccc(Cl)cc2)c1` returned an IC50 in the test on Plasmodium falciparum [1] of 2900 nM. In the test with MRC5 [2], this compound displayed a CC50 of 3600 nM. In addition, 1 µM produced 69% inhibition in the test on Plasmodium falciparum [3]. The “Ratio CC50/IC50” value in the test with MRC5 [4] was 1. `CC(C)(C)c1ccc(O)c(/C=N/NC(=O)c2cccs2)c1` displayed a half-inhibitory concentration (IC50) in the test on Plasmodium falciparum [1] of 1600 nM. The CC50 with MRC5 [2] was 12000 nM. In the test on Plasmodium falciparum [3], this compound returned an inhibition at 1 µM of 52%. Further, the Ratio CC50/IC50 in the test with MRC5 [4] was 7.5. `CCN(CC)c1ccc(/C=N/NC(=O)c2ccc([N+](=O)[O-])cc2)c(O)c1`: inhibition with Plasmodium falciparum [1] was half-maximal at 1000 nM (IC50). Half-maximal cytotoxicity in the test with MRC5 [2] (CC50) was put at 2500 nM. In addition, the inhibition at 1 µM in the test with Plasmodium falciparum [3] was 69%. Further, the Ratio CC50/IC50 in the test with MRC5 [4] was determined as 2.5. In the test on MRC5 [2], `CCN(CC)CCCC(C)Nc1ccnc2cc(Cl)ccc12` (stereo unspecified) [CHLOROQUINE] showed a CC50 of 50000 nM.

Take `CC(C)(C)c1ccc(O)c(/C=N/NC(=O)c2ccc([N+](=O)[O-])cc2)c1`: in the test with Plasmodium falciparum [1], the half-maximal inhibitory concentration (IC50) turned out to be 1600 nM. This compound also had a CC50 with MRC5 [2] of 1100 nM. In the test with Plasmodium falciparum [3], the inhibition at 1 µM came out at 81%. Moreover, the “Ratio CC50/IC50” value with MRC5 [4] is on record as 1. Compound `COc1ccc(C(=O)N/N=C/c2cc(C(C)(C)C)ccc2O)cc1` showed a half-maximal inhibitory concentration (IC50) in the test with Plasmodium falciparum [1] of 2300 nM. For the same compound, the cytotoxic concentration (CC50) in the test on MRC5 [2] was above 100000 nM. The same compound displayed an inhibition at 1 µM with Plasmodium falciparum [3] of 53%.

For the compound `O=C(N/N=C/c1ccc(O)cc1O)c1ccccc1`, the inhibition at 1 µM in the test with Plasmodium falciparum [3] came to 14%. `CC(C)(C)c1ccc(C(=O)N/N=C/c2cc(Br)ccc2O)cc1` returned an IC50 in the test on Plasmodium falciparum [1] of 1700 nM. The compound further had a half-maximal cytotoxic concentration (CC50) in the test with MRC5 [2] above 100000 nM. This compound also yielded an inhibition at 1 µM with Plasmodium falciparum [3] of 52%. With `Cc1ccc(O)c(/C=N/NC(=O)c2ccco2)c1`, the inhibition at 1 µM in the test on Plasmodium falciparum [3] was found to be 37%. On to `COc1ccc(O)c(/C=N/NC(C)=O)c1`, for which the inhibition at 1 µM with Plasmodium falciparum [3] was determined as 3%. Take `O=C(N/N=C/c1cc(O)ccc1O)c1ccncc1`: 1 µM produced 26% inhibition in the test with Plasmodium falciparum [3]. In the case of `O=C(N/N=C/c1cc([N+](=O)[O-])ccc1O)c1ccc([N+](=O)[O-])cc1`, in the test with Plasmodium falciparum [3], the inhibition at 1 µM worked out at 31%. Still for that read-out and setting: with `O=C(N/N=C/c1ccccc1O)c1ccc(Cl)cc1` the figure was 25%; with `O=C(N/N=C/c1cc(O)ccc1O)c1ccco1`, 21%; with `COc1ccc(O)c(/C=N/NC(=O)c2ccccc2)c1`, 38%.

`Cc1ccc(O)c(/C=N/NC(=O)c2cccs2)c1` had an inhibition at 1 µM in the test on Plasmodium falciparum [3] of 23%.

In turn, `COc1ccc(O)c(/C=N/NC(=O)c2ccco2)c1` had an inhibition at 1 µM in the test with Plasmodium falciparum [3] of 33%. In turn, `COc1cccc(/C=N/NC(=O)c2cccnc2)c1O` registered an inhibition at 1 µM in the test on Plasmodium falciparum [3] of 32%. As to `O=C(Cc1ccccc1)N/N=C/c1ccccc1O`, at 1 µM the inhibition in the test on Plasmodium falciparum [3] was 27%. `O=C(N/N=C/c1cccc(O)c1O)c1ccco1` showed an inhibition at 1 µM in the test with Plasmodium falciparum [3] of 20%. `O=C(N/N=C/c1ccccc1O)c1cccs1` showed an inhibition at 1 µM with Plasmodium falciparum [3] of 13%. `CC(C)(C)c1ccc(C(=O)N/N=C/c2cccc(O)c2O)cc1`: in the test with Plasmodium falciparum [3], the inhibition at 1 µM was 41%. In the case of `COc1cccc(/C=N/NC(=O)c2ccccc2)c1O`, in the test with Plasmodium falciparum [3], the inhibition at 1 µM came to 10%.

Turning to `O=C(N/N=C/c1cccc(O)c1O)c1ccc(O)cc1`, at 1 µM the inhibition in the test with Plasmodium falciparum [3] was 20%. The compound `Cc1ccc(O)c(/C=N/NC(=O)c2ccc(Cl)cc2)c1` registered a half-inhibitory concentration (IC50) in the test on Plasmodium falciparum [1] of 1900 nM. This compound also showed a CC50 in the test on MRC5 [2] above 100000 nM. This compound also registered an inhibition at 1 µM in the test on Plasmodium falciparum [3] of 52%. In the test with Plasmodium falciparum [3], `COc1ccc(C(=O)N/N=C/c2cc(C)ccc2O)cc1` came in with an inhibition at 1 µM of 28%.

`O=C(N/N=C/c1cccc(O)c1O)c1ccncc1` gave an inhibition at 1 µM with Plasmodium falciparum [3] of 11%.

`O=C(N/N=C/c1cc(Br)ccc1O)c1cccs1`: the inhibition at 1 µM with Plasmodium falciparum [3] amounted to 38%.

In the test with Plasmodium falciparum [3], `Cc1ccc(O)c(/C=N/NC(=O)c2ccc([N+](=O)[O-])cc2)c1` came in with an inhibition at 1 µM of 46%. For `O=C(N/N=C/c1ccc(O)cc1O)c1cccs1`, the inhibition at 1 µM with Plasmodium falciparum [3] is 13%.

`COc1ccc(/C=N/NC(=O)c2ccc([N+](=O)[O-])cc2)c(O)c1` gave an inhibition at 1 µM with Plasmodium falciparum [3] of 45%. In the test on Plasmodium falciparum [3], `COc1ccc(C(=O)N/N=C/c2cccc(OC)c2O)cc1` gave an inhibition at 1 µM of 37%.
